Screens: PubChem, several laboratories
RAD54 inh = RAD54 (human) branch migration inhibition; RAD54 Holliday junction branch migration, FAM/BHQ fluorescence; actives 0.14% (n = 360,000); inhibition, % at 10.4 µM;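 active means mean normalized replicate activity at least 40 and at least half of replicates scoring 40 or more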;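 further: 0% = median of neutral control wells and 100% = median of positive control wells; inhibitors cause a drop in the FAM fluorescence signal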
Neddyl block = inhibitors of human cullin neddylation | TR-FRET cullin neddylation, biochemical | P61081+Q13564 | AID 651699 | actives 0.58% (n = 360,000) | calls only at 25 µM; in the data active means inhibition above about 36%
UBC13 polyUb = blocks human UBC13 polyubiquitin chain formation; P61088; AID 485273; TR-FRET; inhibition, % at 20 µM; actives 0.47% (n = 330,000); in the data active means inhibition above about 45%, passing the limit was not always enough
Target sequence (P61088 whole entry, looked up): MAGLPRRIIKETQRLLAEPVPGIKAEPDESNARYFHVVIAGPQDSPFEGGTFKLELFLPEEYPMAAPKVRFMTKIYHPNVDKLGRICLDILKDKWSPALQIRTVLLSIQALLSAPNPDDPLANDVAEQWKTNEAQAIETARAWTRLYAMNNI
RAD52 inh = inhibitors of human RAD52 DNA annealing | P43351 | recombinant RAD52 DNA annealing, FRET fluorescence | inhibition, % at 18.7 µM | actives 0.46% (n = 360,000) | AID 651710;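 active means every replicate showing at least 50% inhibition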
FID counter = counter-screen for HCV NS3 helicase inhibitors: DNA intercalator displacement; AID 1845; DNA fluorescent intercalator displacement, fluorescence; actives 0.17% (n = 290,000); inhibition, % at 7.9 µM; in the data active means inhibition above about 37%;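 further: 0% = vehicle and 100% = reference compound; higher means more ethidium bromide displaced from hairpin DNA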
Apaf-1 inh = human Apaf-1 inhibition; O14727; reconstituted apoptosome caspase-3 activity, DEVD-Rh110 fluorescence; inhibition, % at 20 µM; actives 0.71% (n = 330,000); AID 489030; active means inhibition of at least 40% at 20 µM;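 further: plate controls were DMSO wells for no effect and DEVD-CHO caspase inhibitor wells for full effect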
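detection = Rh110 fluorescence intensity | test system = biochemical Apaf-1 apoptosome reconstitution | also added = cytochrome c and DEVD-Rh110 substrate | schedule = 30 min plus 50 min, RT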
Neddyl conf = cullin neddylation inhibition, confirmation | shares compounds with Neddyl block | TR-FRET cullin neddylation biochemical assay | calls only at 25 µM | actives 13% (n = 1,800) | AID 652217; in the data active means inhibition above about 40%;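 further: neddylation substrate is the cullin 1 ring ligase complex with SKP2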
* marks the source's active call; other numbers are inactive results; i = inactive; / = not tested or not shown; + = active, no number. Compounds with a hit are over-represented: about 1.6% of the library has one in this group of screens.

SMILES	RAD54 inh	Neddyl block	UBC13 polyUb	RAD52 inh	FID counter	Apaf-1 inh	Neddyl conf
C=CCOC(=O)C(C#N)c1nc2ccccc2nc1N1CCN(Cc2ccccc2)CC1 (stereo not drawn)	2	i	-38	/	-4	23	/
O=C1C(NS(=O)(=O)c2ccccc2)=C(N2CCN(c3ccc(F)cc3)CC2)C(=O)c2ccccc21	-5	i	-56	-5	-7	18	/
C[C@@H]1CN([C@@H](C)CO)C(=O)c2cc(NC(=O)Nc3cccc4ccccc34)ccc2O[C@@H](C)CCCCO[C@@H]1CN(C)S(=O)(=O)c1ccccc1	11	/	/	7	/	/	/
COc1ccc(NC(=O)N(C)C[C@@H]2Oc3ccc(NS(C)(=O)=O)cc3CC(=O)N([C@H](C)CO)C[C@@H]2C)cc1	-1	/	/	-4	/	/	/
COc1ccc(-c2ccc(-c3nnc(Cc4ccc(OC)c(OC)c4)o3)cc2)cc1	2	+	-7	/	-2	-1	i
CC(=O)N(CN1C(=O)c2ccccc2C1=O)c1cccc(C)c1	-6	i	-3	/	3	0	/
Cc1cc(C)cc(Oc2nc3ccccn3c(=O)c2/C=C(\C#N)C(=O)NC2CCS(=O)(=O)C2)c1 (stereo not drawn)	3	+	-10	-39	-28	2	i
C[C@@H]1CCCCO[C@H](CN(C)Cc2ccccc2)[C@H](C)CN([C@@H](C)CO)C(=O)c2cc(NS(=O)(=O)c3ccc(F)cc3)ccc2O1	6	/	/	33	/	/	/
COc1ncccc1-c1nnn(-c2ccc(Cl)nc2)n1	-6	+	-1	-7	-4	3	i
Cc1cc(N2CCOCC2)n2cc(-c3ccc(F)cc3)nc2n1	/	+	19	-5	-3	-10	i
Cc1ccc(S(=O)(=O)N2C[C@@H](O)COC[C@@H]3O[C@H](CC(=O)NCC4CCCCC4)CC[C@H]32)cc1	-2	/	/	27	/	/	/
O=C(NCc1ccccc1)c1ccc2nccnc2c1	12	i	-2	-18	1	-3	/
Cc1cccc2c(N)c3c(nc12)CCCC3 (tested in a mixture with another compound)	17	i	/	-11	0	/	/
O=C(Cn1nc(CNc2ccc(Cl)cc2)[n+]2c1CCCCC2)c1ccc(Br)cc1	11	i	42	/	23	25	/
Cc1nnc(SCc2cc(=O)oc3cc(O)ccc23)n1Cc1ccccc1	8	+	8	/	-14	-3	i
COc1ccc(-c2n[nH]c(C(F)(F)F)c2-c2cc3ccccc3o2)c(O)c1	-3	+	18	/	17	11	/
C[C@@H]1CN([C@H](C)CO)S(=O)(=O)c2ccc(C#CCN(C)C)cc2O[C@H]1CN(C)C	2	/	/	1	/	/	/
CCCCC(=O)Nc1cccc(-c2nc3ncccc3o2)c1C	-1	+	-2	7	-14	3	i
Cc1cccc(S(=O)(=O)N[C@@H]2CC[C@@H](CCNS(=O)(=O)c3ccccc3F)O[C@H]2CO)c1	-4	/	/	-12	/	/	/
Cc1ccc(NC(=S)N(CCCN(C)C)Cc2cc3cc4c(cc3[nH]c2=O)OCO4)c(C)c1	/	i	15	-5	44*	4	/
CSc1ccc(/C=N/n2nnnc2N)cc1	-6	+	5	/	0	-9	+
COc1ccc(CCNC(=O)c2cc3c(=O)n4ccccc4nc3n(CC3CCCO3)c2=N)cc1 (stereo not drawn)	14	i	/	18	/	/	/
COC(=O)C1=CN(c2cc(C)cc(C)c2)C=C(C(=O)OC)C1c1ccc(OC)c(O)c1	-1	+	5	2	-31	23	+
CC(C)(CNC(=O)c1ccccc1NS(C)(=O)=O)N1CCCCC1	-12	+	11	-14	-3	0	i
Cc1cccc(C)c1NC(=O)CNC(=O)C1CCCN(C(=O)c2ccc(Cl)cc2)C1 (stereo not drawn)	/	i	9	5	/	-5	/
Cc1ccc(NC(=O)C2CCCN(c3ncnc4c3nc3n4CCCCC3)C2)cc1Cl (stereo not drawn)	14	i	-1	-6	-27	21	/
C[C@H](CO)N1C[C@H](C)[C@H](CN(C)C(=O)Nc2ccc(N3CCN(C)CC3)cc2)OCc2cn(nn2)CCCC1=O	0	/	/	16	/	/	/
COc1ccc(OC)c(-n2c(N)c(C(=O)NCC3CCCO3)c3nc4ccccc4nc32)c1 (stereo not drawn)	1	/	/	/	-31	/	/
COCC(=O)Nc1ccc2c(c1)OC[C@@H](C)N(C(=O)c1ccccc1)C[C@H](C)[C@H](OC)CN(C)C2=O	/	/	/	2	/	/	/
